# Measurements pooled from the literature.
# Lines come from different studies, so protocols differ.
# Target: Tyrosine-protein kinase Mer (MERTK, Homo sapiens, UniProt Q12866)
# Residues used in one study (Q12866 21-999): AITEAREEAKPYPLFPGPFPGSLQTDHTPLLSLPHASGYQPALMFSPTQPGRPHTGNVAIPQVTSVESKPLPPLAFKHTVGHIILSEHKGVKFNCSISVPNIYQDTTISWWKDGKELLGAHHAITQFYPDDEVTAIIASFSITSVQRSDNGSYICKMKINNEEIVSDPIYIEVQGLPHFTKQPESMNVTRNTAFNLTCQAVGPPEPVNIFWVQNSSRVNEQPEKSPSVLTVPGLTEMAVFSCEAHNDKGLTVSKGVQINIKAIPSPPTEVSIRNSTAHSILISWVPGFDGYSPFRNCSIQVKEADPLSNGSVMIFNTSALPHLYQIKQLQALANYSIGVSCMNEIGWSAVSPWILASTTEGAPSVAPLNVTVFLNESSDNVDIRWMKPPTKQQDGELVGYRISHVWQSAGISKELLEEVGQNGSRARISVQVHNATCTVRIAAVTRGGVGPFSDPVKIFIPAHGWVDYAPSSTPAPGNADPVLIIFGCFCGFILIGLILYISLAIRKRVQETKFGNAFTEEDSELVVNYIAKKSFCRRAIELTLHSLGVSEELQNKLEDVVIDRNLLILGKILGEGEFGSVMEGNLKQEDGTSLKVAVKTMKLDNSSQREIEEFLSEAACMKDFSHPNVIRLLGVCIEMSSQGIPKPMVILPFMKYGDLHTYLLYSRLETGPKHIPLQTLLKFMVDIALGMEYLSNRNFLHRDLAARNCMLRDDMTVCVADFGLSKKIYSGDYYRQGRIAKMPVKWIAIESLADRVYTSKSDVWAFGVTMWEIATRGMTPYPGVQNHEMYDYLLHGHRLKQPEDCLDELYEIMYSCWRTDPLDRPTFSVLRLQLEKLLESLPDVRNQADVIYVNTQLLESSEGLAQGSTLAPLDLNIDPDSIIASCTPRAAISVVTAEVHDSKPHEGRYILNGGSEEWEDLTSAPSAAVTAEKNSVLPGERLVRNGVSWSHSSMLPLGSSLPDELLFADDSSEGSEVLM
SMILES,test,setting,remaining binding [%]
CN(c1nccc(-c2cnn3ncccc23)n1)C1CC1,binding,1 µM,100
O=C(c1ccc(Nc2ncc(Cl)c(-c3cc4ccccc4s3)n2)cc1)N1CCC(N2CCCC2)CC1,"binding, competition with immobilised ligand",1 µM,1.8
CCCOc1ccc([C@@H]2[C@@H](C(=O)O)[C@H](c3ccc4c(c3)OCO4)CN2CC(=O)Nc2c(CC)cccc2CC)cc1,"cell-free assay, competition with immobilised ligand",1 µM,97
CC1CCCN1c1nccc(-c2cnn3ncccc23)n1 (stereo not drawn),binding,1 µM,98
Nc1ncc2c(n1)-c1c([nH]c3ccc(C#CC4CC4)cc13)CCCC2,"binding, competition with immobilised ligand",1 µM,100
O=C(NCCCN1CCOCC1)c1ccc(Nc2nccc(-c3cc4ccccc4s3)n2)cc1,"binding, competition with immobilised ligand",1 µM,45
COc1cc(-c2cn(C3CCc4c(F)cccc4N(CC(F)(F)F)C3=O)nn2)ccc1-n1cnc(C)c1 (stereo not drawn),"cell-free assay, competition with immobilised ligand",1 µM,100
FC(F)(F)Oc1cccc(-c2cnc3ccc(-c4ccncc4)nn23)c1,"cell-free assay, competition with immobilised ligand",5 µM,100
O=C(NCC1CCOCC1)c1n[nH]cc1NC(=O)c1c(F)cccc1F,"binding, competition with immobilised ligand",1 µM,98
COc1cnc(Nc2cccc(S(N)(=O)=O)c2)nc1N1CCN(c2ccccc2)CC1,"binding, competition with immobilised ligand",1 µM,65
CN(CCCC(F)(F)F)c1nccc(-c2cnn3ncccc23)n1,binding,1 µM,100
CN(C)c1ncnc(-c2ccc3nc(Nc4cc(CN5CCN(C(=O)CC(F)(F)F)CC5)ccn4)[nH]c3c2)c1Cl,"cell-free assay, competition with immobilised ligand",1 µM,87
F[C@@H]1CCN(c2nccc(-c3cnn4ncccc34)n2)C1,binding,1 µM,100
O=C(N[C@H]1CCCCC/C=C\C2C[C@@]2(C(=O)O)NC(=O)[C@@H]2C[C@@H](Oc3ccncc3)CN2C1=O)OC1CCCC1 (stereo partly drawn),"binding, competition with immobilised ligand",1 µM,64
c1cncc(-c2cccc(Nc3nccc(NC4CCCCC4)n3)c2)c1,"binding, competition with immobilised ligand",10 µM,4.6
COc1ccnn2ncc(-c3ccnc(N(C)C)n3)c12,binding,1 µM,99
Cc1cnc(Nc2ccc(C(=O)N3CCC(N4CCCC4)CC3)cc2)nc1-c1cc2ccccc2s1,"binding, competition with immobilised ligand",1 µM,0.7
O=S(=O)(NC1CCC(c2cc(F)ccc2F)(S(=O)(=O)c2ccc(Cl)cc2)CC1)C(F)(F)F (stereo not drawn),"cell-free assay, competition with immobilised ligand",1 µM,99
C[C@@H]1CCN(c2nccc(-c3cnn4ncccc34)n2)C1,binding,1 µM,100
CS(=O)(=O)c1cc(C2(NC(=O)c3cncc4c3cnn4-c3ccc(F)cc3)CC2)ccn1,"cell-free assay, competition with immobilised ligand",1 µM,100
COc1cnc(Nc2cccc(S(N)(=O)=O)c2)nc1N1CCN(c2ccccc2)C(=O)C1,"binding, competition with immobilised ligand",1 µM,94
